Reference: ChEMBL document CHEMBL1649112, “Effects of exposure of Clostridium difficile PCR ribotypes 027 and 001 to fluoroquinolones in a human gut model” (Antimicrob Agents Chemother, 2009)
Calls of active or inactive are those of the source. The rule behind the calls is not given here.

Columns and labels:
[1] = Drug level in human feces; format: ADME, tissue-based
[2] = tested on: Bifidobacterium; experiment: Antimicrobial activity against Bifidobacterium in three-stage chemostat gut model assessed as log reduction in bacterial count at 139 mg/liter administered every 12 hrs for 7 days; format: functional
Summary of the method: (§1)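 Three-stage anaerobic chemostat (37°C, N2-sparged; vessels at pH 5.5, 6.2 and 6.8; 66.7 h total retention) primed with 10% (wt/vol) pooled C. difficile-negative feces from healthy elderly donors. Instillation began on day 21. Vessel 2 and 3 samples were diluted 10-fold serially to 10–7 in prereduced peptone water and plated on selective agars in triplicate; counts are log10 CFU/ml.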

[3] = tested on: Enterococcus; experiment: Antimicrobial activity against Enterococcus in three-stage chemostat gut model assessed as log reduction in bacterial count at 63 mg/liter administered daily for 7 days; format: functional, organism-based; summary of the method: as §1
[4] = tested on: Lactobacillus; experiment: Antimicrobial activity against Lactobacillus in three-stage chemostat gut model assessed as log reduction in bacterial count at 63 mg/liter administered daily for 7 days; format: functional; summary of the method: as §1
[5] = tested on: Bacteroides sp.; experiment: Antimicrobial activity against Bacteroides sp. in three-stage chemostat gut model assessed as log reduction in bacterial count at 63 mg/liter administered daily for 7 days; format: functional; summary of the method: as §1
[6] = tested on: Clostridium; experiment: Antimicrobial activity against Clostridium in three-stage chemostat gut model assessed as log reduction in bacterial count at 63 mg/liter administered daily for 7 days; format: functional; summary of the method: as §1
[7] = tested on: Clostridioides difficile; experiment: Induction of cytotoxin production in Clostridium difficile PCR ribotype 001 in three-stage chemostat gut model at 63 mg/liter administered daily for 7 days measured after 3 days; format: functional, organism-based
Summary of the method: (§2)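 Gut model as above; on day 21 drug instillation began and a second C. difficile spore inoculum was added to vessel 1. Sample supernatants (16,000 x g) were diluted serially to 10–7 in PBS pH 7.4 and applied to Vero monolayers at 37°C in 5% CO2. Cell rounding was read at 24 and 48 h, and titers are given in relative units.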

[8] = tested on: Clostridioides difficile; experiment: Induction of cytotoxin production in Clostridium difficile PCR ribotype 027 in three-stage chemostat gut model at 63 mg/liter administered daily for 7 days measured after 2 days; format: functional, organism-based; summary of the method: as §2
[9] = tested on: Clostridioides difficile; experiment: Antimicrobial activity against Clostridium difficile PCR ribotype 001 expressing gyrB Glu466Lys mutant grown on fluoroquinolone-containing medium after 48 hrs; format: functional; settings: PCR ribotype 001, 48 h
[10] = tested on: Clostridioides difficile; experiment: Antimicrobial activity against Clostridium difficile PCR ribotype 027 expressing gyrB Glu466Lys mutant grown on fluoroquinolone-containing medium after 48 hrs; format: functional; settings: PCR ribotype 027, 48 h
[11] = tested on: Bifidobacterium; experiment: Antimicrobial activity against Bifidobacterium in three-stage chemostat gut model assessed as log reduction in bacterial count at 43 mg/liter administered daily for 7 days; format: functional; summary of the method: as §1
[12] = tested on: Lactobacillus; experiment: Antimicrobial activity against Lactobacillus in three-stage chemostat gut model assessed as log reduction in bacterial count at 43 mg/liter administered daily for 7 days; format: functional; summary of the method: as §1

Row | SMILES | Drug uptake [1] [mg/kg] | Activity [2] | Activity [3] | Activity [4] | FC [5] | Activity [6] | Activity [7] | Activity [8] | MIC [9] [µg/mL] | MIC [10] [µg/mL] | Activity [11] | Activity [12]
1 | O=C(O)c1cn(C2CC2)c2cc(N3CCNCC3)c(F)cc2c1=O [CIPROFLOXACIN] | 139 | Active | – | – | – | – | – | – | – | – | – | –
2 | C[C@H]1COc2c(N3CCN(C)CC3)c(F)cc3c(=O)c(C(=O)O)cn1c23.C[C@H]1COc2c(N3CCN(C)CC3)c(F)cc3c(=O)c(C(=O)O)cn1c23.O [LEVOFLOXACIN] | 94 | – | inactive | inactive | 1 | inactive | Active | Active | 256 | 256 | – | –
3 | COc1c(N2C[C@@H]3CCCN[C@@H]3C2)c(F)cc2c(=O)c(C(=O)O)cn(C3CC3)c12 [MOXIFLOXACIN] | 66 | – | – | – | – | – | – | – | – | – | inactive | inactive
